This is an account of results in publication PMC9977173 (Science Advances, 2023).

pKd: −log10 of the molar value.

As usually defined, the pKd is the Kd on a negative log10 scale, so that one unit is a factor of ten.

Series [1] relates to MB49-Luc orthotopic bladder cancer. The settings on record: mouse, in vivo.
Series [2] has as its target CD206 (Homo sapiens, UniProt P22897). Conditions: read-out: Kd of mannose; cited from earlier work.
For series [3], the system named is EJ xenograft tumor. Description: Antitumor efficiency in EJ xenograft mice. It is filed as in vivo, mouse. Conditions: 18 days; intravenous; PepCXCR4 and bsGP 500 μM, plerixafor 100 μM, 100 μl. A digest of the protocol: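 BALB/c nude mice (6 to 8 weeks, 16 to 18 g) received 5 × 10⁶ EJ cells in 100 µl s.c. in the right flank. Mice were randomised into groups of n = 6. Saline, test compound (500 µM, 100 µl) or plerixafor (100 µM, 100 µl) was given i.v. by tail vein once a day for five doses. Tumor volume was measured by calipers and body weight recorded every other day.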

The subject of series [4] is CXCR4 (breast and pancreatic cancer). Conditions: cited from earlier work.
Series [5] has as its system EJ cells. Kind of series: Cell viability. Type of series: cell-based, human. Conditions: 50 μM, 24 hours, CCK-8; n = 3. In short, it runs like this: (§1)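 Cells were seeded at 5 × 10⁴ per well in RPMI 1640 and cultured overnight at 37°C, 5% CO₂. Test compound was added at 10, 20, 50, 100, 200 or 500 µM for 24 h, then CCK-8 for 2 h at 37°C. Absorbance was read at 450 nm against a 690 nm reference. Viability = (A_s − A_b)/(A_c − A_b) × 100% versus saline-treated wells. Run in triplicate.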

For series [6], the system named is RAW264.7 cells. Description: Cell viability. Type of series: cell-based. The settings on record: 50 μM, 24 hours, CCK-8; n = 3. In short, it runs like this: as §1
Series [7] relates to orthotopic bladder tumor. It is filed as in vivo, mouse. The settings on record: 500 μM, 100 μl, intravesical instillation. In short, it runs like this:
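Once bladder tumor growth was confirmed, test compound (500 µM, 100 µl) was instilled intravesically and kept in the bladder for 60 min. Whole-body fluorescence was scanned with IVIS at 1, 4, 8, 12, 24, 48 and 72 h. The bladder was exteriorised and imaged ex vivo at 1 h after infusion.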

The subject of series [8] is pErk and pAkt (CXCR4 downstream) in EJ cells. Description: Western blot of Erk and Akt phosphorylation in EJ cells. Type of series: cell-based, human. Conditions: 50 μM, 24 hours. A digest of the protocol: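 EJ cells were lysed in buffer with protease inhibitor and centrifuged 15 min; protein was measured by BCA. 30 µg protein was run on SDS-PAGE and transferred to PVDF. Membranes were blocked 1 to 2 h at room temperature in 5% nonfat milk, 0.1% Tween 20, 10 mM TBS. Primary antibody was applied overnight at 4°C, then secondary for 1 to 2 h at room temperature. Detection was by chemiluminescence.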
(In general: In western blotting, separated proteins are transferred to a membrane and probed.)

Series [9] has as its system CD86^+ and CD206^+ TAMs, CD4^+ and CD8^+ T cells. Description: Multiplex immunofluorescence of whole tumor slices. It is filed as in vivo, mouse. The settings on record: MB49-Luc, C57BL/6, 500 μM, 100 μl, every other day, five times.

Chain of CD206 (P22897 19-1456, species assumed): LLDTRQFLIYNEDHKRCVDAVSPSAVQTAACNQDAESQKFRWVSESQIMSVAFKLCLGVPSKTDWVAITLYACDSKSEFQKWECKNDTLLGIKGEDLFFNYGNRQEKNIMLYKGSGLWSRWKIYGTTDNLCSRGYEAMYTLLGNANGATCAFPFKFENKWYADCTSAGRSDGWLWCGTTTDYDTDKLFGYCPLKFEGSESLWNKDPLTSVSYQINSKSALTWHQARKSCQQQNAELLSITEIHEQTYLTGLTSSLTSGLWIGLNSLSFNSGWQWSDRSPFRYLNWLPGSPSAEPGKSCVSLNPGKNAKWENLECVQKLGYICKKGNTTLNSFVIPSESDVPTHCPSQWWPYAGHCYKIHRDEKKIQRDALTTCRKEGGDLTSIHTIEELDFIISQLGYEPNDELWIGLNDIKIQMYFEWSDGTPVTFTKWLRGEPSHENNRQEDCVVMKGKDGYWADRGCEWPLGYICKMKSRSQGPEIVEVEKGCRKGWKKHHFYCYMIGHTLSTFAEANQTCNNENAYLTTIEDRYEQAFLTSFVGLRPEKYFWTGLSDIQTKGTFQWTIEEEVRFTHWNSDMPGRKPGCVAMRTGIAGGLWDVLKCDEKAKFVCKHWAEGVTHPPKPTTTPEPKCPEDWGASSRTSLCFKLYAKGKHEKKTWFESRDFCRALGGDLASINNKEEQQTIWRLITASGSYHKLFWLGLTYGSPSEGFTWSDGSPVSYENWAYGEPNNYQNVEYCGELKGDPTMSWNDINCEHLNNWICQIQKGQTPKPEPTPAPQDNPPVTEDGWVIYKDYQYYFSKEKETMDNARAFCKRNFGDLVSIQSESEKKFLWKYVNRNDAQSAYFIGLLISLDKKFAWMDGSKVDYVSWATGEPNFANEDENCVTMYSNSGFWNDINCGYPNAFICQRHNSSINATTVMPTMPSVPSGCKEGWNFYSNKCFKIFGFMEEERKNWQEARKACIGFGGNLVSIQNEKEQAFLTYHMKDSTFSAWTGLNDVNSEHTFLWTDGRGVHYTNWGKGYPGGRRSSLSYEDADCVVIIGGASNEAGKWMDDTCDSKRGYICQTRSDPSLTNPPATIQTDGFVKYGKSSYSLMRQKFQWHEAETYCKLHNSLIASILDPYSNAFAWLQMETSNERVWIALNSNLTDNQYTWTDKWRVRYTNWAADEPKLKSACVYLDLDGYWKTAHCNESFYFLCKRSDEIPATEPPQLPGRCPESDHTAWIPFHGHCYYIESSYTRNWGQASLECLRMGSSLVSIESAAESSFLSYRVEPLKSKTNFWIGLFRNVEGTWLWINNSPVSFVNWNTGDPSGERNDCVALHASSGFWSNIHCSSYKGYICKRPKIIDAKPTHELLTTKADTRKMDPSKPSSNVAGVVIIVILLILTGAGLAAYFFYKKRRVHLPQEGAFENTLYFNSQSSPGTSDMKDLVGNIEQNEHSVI

In the case of `C[C@H]1c2cccc(O)c2C(=O)C2=C(O)[C@]3(O)C(=O)C(C(N)=O)=C(O)[C@@H](N(C)C)[C@@H]3[C@@H](O)[C@@H]21` [Dox, doxycycline], in series [1], the recurrence rate is recorded as 89% and the “survival rate at 60 days” value turned out to be 11%.
As for `OC[C@H]1OC(O)[C@@H](O)[C@@H](O)[C@@H]1O` (some centres unmarked) [mannose], in series [2], the negative-log Kd (pKd) is around 3.00.
For `c1cc(CN2CCCNCCNCCCNCC2)ccc1CN1CCCNCCNCCCNCC1` [plerixafor], in series [3], the “tumor growth inhibition rate, EJ xenograft” value came to 32%. Moreover, in series [1], the recurrence rate is listed as 100% and the “survival rate at 60 days” value was found to be 0%. Also, the “effect on tumor apoptosis, metastasis and intratumoral Tregs” value in series [4] is “substantially promote tumor apoptosis, reduce tumor metastasis, and selectively decrease intratumoral Tregs”.
As for LGASWHRPDK [PepCXCR4], the “effect on viability of EJ cells” value in series [5] is “no substantial impact”. For the same compound, the “effect on viability of RAW264.7 cells” value in series [6] is on record as “no substantial impact”. The “fluorescence signal at the tumor site” value in series [7] is on record as “evident fluorescence signals”. Also, in series [3], the “tumor growth inhibition rate, EJ xenograft” value is 19%. Moreover, the “phosphorylation of Erk and Akt” value in [8] is recorded as “did not substantially alter”. In addition, the “CD4^+ T cells in whole tumor slice” value in series [9] (saline 1.74%) was 2.37%. Moreover, in [9] (saline 3.43%), the “tumor-infiltrating CD8^+ T cells in whole tumor slice” value was found to be 4.04%.
